ChEMBL document CHEMBL3603810, “Discovery of Potent and Selective RSK Inhibitors as Biological Probes” (J Med Chem, 2015)
Activity calls are given as the source filed them. The calls are words filed in the database; no cut-off is given here.

Columns and labels:
[1] = biological target: Ribosomal protein S6 kinase alpha-3 (Homo sapiens, UniProt P51812)
[2] = biological target: Ribosomal protein S6 kinase alpha-3 (Mus musculus, UniProt P18654); experiment: Inhibition of RSK2 in mouse BAF cells expressing activated FGFR assessed as reduction of YB1 phosphorylation at Ser102 by electochemiluminescence assay; assay type: cell-based
Sequence of Ribosomal protein S6 kinase alpha-3 (Mus musculus, UniProt P18654) (P18654 whole entry): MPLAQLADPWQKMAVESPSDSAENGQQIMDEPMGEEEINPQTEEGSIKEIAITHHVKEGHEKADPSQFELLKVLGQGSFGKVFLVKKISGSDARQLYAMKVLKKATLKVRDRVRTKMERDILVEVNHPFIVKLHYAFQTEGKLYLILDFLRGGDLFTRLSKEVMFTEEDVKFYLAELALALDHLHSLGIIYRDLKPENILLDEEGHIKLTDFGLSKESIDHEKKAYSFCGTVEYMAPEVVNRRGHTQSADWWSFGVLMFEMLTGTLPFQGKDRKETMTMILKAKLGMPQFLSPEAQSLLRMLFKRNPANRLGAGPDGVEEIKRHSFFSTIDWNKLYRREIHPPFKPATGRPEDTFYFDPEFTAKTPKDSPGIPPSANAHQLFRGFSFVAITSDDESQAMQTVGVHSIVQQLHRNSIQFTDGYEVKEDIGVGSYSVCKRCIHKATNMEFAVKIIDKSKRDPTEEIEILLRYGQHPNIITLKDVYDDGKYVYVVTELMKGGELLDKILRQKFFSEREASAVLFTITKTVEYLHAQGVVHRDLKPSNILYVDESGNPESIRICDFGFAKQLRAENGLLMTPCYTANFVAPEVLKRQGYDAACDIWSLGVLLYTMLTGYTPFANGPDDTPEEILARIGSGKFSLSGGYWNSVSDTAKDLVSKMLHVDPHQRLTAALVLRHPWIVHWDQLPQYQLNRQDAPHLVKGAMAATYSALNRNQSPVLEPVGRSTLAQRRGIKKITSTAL
How it was run: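 Cellular Ser102-phospho-YB1 ECL immunoassay in mouse BAF cells engineered to express activated FGFR. RIPA lysates are bound overnight at 4 °C to high-bind plates. Plates are blocked 2 h at rt with 10% BSA. Detection uses phospho-Ser102 YB1 antibody (1.3 μg/mL, 2 h rt), then sulfo-tag goat anti-rabbit antibody (0.5 μg/mL, 2 h rt), then MSD read buffer.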

[3] = biological target: Serine/threonine-protein kinase PLK1 (Homo sapiens) (UniProt P53350); experiment: Binding affinity to DNA-tagged PLK (unknown origin) at 10 uM by qPCR analysis
Sequence of Serine/threonine-protein kinase PLK1 (Homo sapiens) (P53350 whole entry): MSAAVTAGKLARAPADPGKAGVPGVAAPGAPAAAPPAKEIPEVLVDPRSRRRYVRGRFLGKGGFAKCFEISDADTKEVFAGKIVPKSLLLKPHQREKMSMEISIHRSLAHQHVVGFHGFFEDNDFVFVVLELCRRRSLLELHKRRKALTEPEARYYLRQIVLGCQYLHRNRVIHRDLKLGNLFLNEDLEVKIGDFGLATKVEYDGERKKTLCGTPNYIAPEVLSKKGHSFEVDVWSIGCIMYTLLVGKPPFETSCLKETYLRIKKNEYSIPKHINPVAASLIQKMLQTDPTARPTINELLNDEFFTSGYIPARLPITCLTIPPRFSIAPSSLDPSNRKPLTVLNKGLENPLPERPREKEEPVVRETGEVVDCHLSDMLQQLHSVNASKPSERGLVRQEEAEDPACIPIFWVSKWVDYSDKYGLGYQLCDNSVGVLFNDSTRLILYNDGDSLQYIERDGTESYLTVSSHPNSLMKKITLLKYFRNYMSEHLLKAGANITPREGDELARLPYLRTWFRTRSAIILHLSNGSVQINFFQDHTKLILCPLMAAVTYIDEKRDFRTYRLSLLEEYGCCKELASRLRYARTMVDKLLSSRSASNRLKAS
How it was run: (§1)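 Competitive binding panel (KinomeScan) run at 10 μM test concentration, 96 kinases in the panel, or 442 in the expanded panel. Results are reported as […], where smaller values mean stronger binding.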

Caco-2 = experiment: Permeability across human Caco2 cells; assay type: ADME, cell-based
[4] = Clearance in iv dosed Sprague-Dawley rat; assay type: ADME, organism-based; conditions: in vivo
How it was run: (§2)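 Single-dose plasma pharmacokinetics in male Sprague-Dawley rats following intravenous administration.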

[5] = Clearance in rat liver microsomes; assay type: ADME; conditions: read-out: CLH
[6] = Plasma half life in iv dosed Sprague-Dawley rat; assay type: ADME, organism-based; how it was run: as §2
[7] = Volume of distribution at steady state in iv dosed Sprague-Dawley rat; assay type: ADME, organism-based; conditions: in vivo, read-out: Vdss; how it was run: as §2
[8] = biological target: Ribosomal protein S6 kinase alpha-1 (Homo sapiens) (UniProt Q15418); experiment: Binding affinity to DNA-tagged RSK1 N-terminal kinase domain (unknown origin) assessed as level of protein captured on solid support at 10 uM by qPCR analysis relative to control; how it was run: as §1
Sequence of Ribosomal protein S6 kinase alpha-1 (Homo sapiens) (Q15418 whole entry, the tested form may be a part): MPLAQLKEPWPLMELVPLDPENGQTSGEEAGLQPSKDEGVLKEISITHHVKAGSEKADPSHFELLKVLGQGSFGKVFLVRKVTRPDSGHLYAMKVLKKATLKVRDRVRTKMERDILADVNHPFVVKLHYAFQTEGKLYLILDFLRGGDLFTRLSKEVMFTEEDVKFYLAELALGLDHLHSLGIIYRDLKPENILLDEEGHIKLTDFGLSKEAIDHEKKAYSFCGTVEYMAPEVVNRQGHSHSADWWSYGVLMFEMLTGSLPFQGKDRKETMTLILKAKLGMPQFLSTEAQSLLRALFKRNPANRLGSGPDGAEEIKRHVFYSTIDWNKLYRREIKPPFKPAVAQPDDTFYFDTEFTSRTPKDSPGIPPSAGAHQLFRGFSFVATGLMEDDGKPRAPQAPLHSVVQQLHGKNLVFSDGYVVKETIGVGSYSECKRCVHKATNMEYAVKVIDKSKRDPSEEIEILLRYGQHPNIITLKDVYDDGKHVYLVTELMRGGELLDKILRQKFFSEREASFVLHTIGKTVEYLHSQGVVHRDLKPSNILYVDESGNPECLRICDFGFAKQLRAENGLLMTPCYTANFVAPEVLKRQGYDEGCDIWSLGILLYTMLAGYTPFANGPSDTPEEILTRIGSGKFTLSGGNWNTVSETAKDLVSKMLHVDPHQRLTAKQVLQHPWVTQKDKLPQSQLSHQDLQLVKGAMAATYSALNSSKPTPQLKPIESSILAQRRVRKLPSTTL

[9] = biological target: Ribosomal protein S6 kinase alpha-2 (Homo sapiens) (UniProt Q15349); experiment: Binding affinity to DNA-tagged RSK3 N-terminal kinase domain (unknown origin) assessed as level of protein captured on solid support at 10 uM by qPCR analysis relative to control; how it was run: as §1
Sequence of Ribosomal protein S6 kinase alpha-2 (Homo sapiens) (Q15349 whole entry, the tested form may be a part): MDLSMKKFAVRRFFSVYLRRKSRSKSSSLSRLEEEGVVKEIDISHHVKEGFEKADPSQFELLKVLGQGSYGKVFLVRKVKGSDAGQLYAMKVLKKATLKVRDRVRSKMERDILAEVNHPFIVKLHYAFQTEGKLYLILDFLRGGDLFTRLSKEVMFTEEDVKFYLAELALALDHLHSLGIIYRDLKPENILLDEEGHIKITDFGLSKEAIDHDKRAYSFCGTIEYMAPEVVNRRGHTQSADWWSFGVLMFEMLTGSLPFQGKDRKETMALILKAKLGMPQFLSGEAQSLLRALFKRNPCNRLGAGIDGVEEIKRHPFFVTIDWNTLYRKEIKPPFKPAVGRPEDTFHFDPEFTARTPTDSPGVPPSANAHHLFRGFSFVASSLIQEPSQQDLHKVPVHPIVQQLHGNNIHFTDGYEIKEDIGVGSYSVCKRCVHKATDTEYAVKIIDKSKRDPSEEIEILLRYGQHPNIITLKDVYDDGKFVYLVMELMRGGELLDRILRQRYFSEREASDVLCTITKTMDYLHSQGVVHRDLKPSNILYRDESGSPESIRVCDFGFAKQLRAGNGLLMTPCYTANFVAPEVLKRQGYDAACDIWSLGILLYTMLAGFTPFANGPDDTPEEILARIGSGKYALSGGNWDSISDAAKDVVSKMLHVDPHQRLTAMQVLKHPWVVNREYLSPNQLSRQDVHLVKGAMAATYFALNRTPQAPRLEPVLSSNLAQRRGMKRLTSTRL

[10] = biological target: Ribosomal protein S6 kinase alpha-6 (Homo sapiens) (UniProt Q9UK32); experiment: Binding affinity to DNA-tagged RSK4 N-terminal kinase domain (unknown origin) assessed as level of protein captured on solid support at 10 uM by qPCR analysis relative to control; how it was run: as §1
Sequence of Ribosomal protein S6 kinase alpha-6 (Homo sapiens) (Q9UK32 whole entry, the tested form may be a part): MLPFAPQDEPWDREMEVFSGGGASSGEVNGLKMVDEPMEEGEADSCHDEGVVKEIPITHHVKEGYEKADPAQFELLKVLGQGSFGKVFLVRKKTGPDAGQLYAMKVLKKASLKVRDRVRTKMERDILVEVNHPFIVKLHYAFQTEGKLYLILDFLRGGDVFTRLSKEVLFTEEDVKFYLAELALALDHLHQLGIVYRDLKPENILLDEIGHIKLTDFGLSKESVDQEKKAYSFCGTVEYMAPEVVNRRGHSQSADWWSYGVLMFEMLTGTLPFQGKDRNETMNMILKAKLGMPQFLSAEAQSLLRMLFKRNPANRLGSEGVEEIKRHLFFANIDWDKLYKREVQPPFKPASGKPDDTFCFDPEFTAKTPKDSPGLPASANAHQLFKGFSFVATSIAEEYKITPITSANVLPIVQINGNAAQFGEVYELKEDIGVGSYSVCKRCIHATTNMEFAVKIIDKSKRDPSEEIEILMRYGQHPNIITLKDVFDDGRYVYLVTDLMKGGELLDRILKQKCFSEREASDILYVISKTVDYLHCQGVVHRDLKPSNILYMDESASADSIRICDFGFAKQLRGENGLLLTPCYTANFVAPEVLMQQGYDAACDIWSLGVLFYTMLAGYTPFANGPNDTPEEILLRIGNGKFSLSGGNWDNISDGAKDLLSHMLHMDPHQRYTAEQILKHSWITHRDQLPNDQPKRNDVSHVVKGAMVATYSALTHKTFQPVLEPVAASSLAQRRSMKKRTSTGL

Sequence of Ribosomal protein S6 kinase alpha-3 (Homo sapiens, UniProt P51812) (P51812 whole entry): as the sequence (P18654 whole entry) above, with G45V counted along it

Row | IC50 [1] | EC50 [2] | Compound | also measured
1 | 60 nM | 4200 nM | Oc1c(F)cc(-c2cnccc2-c2ccccc2)cc1F | 
2 | 80 nM | 5300 nM | COc1ccc(-c2ccncc2-c2cc(F)c(O)c(F)c2)cn1 | 
3 | 10 nM | 360 nM | Cc1ccc(-c2nc(N)ncc2-c2cc(F)c(O)c(F)c2)cc1 | 
4 | 6 nM | 1400 nM | Oc1ccc(-c2cn[nH]c2-c2cc(F)c(O)c(F)c2)cc1 | 
5 |  | 500 nM | CC(C)CCN1c2nc(Nc3cc(F)c(O)c(F)c3)ncc2N(C)C(=O)[C@H]1C | Activity [3]: Active
6 | 180 nM | 9300 nM | Oc1ccc(-c2ccncc2-c2ccc(O)cc2)cc1 | permeability (Caco-2): permeable
7 | 130 nM | 2200 nM | Oc1c(F)cc(-c2cnccc2C2CCOCC2)cc1F | 
8 | 5 nM | 1100 nM | Oc1c(F)cc(-c2cnccc2-c2cccc(-c3cn[nH]c3)c2)cc1F | 
9 | 24 nM | 2800 nM | Oc1ccc(-c2cn[nH]c2-c2ccc(O)cc2)cc1 | permeability (Caco-2): permeable
10 | 50 nM | 6400 nM | Oc1ccc(-c2ccncc2-c2cc(F)c(O)c(F)c2)cc1 | 
11 | 5 nM | 340 nM | CN1CCN(c2ccc(-c3ccncc3-c3cc(F)c(O)c(F)c3)cc2)CC1 | clearance [4]: 166 mL/min/kg; microsomal CLint [5]: 170 µL/min/mg; half-life [6]: 13 min; Vd [7]: 1.6 L/kg
12 | 8 nM | 1100 nM | COc1ccc(-c2ccncc2-c2cc(F)c(O)c(F)c2)cc1 | 
13 | 4 nM | 1100 nM | CN1CCN(c2cccc(-c3ccncc3-c3cc(F)c(O)c(F)c3)c2)CC1 | 
14 | 6 nM | 140 nM | Oc1c(F)cc(-c2cnccc2-c2ccc(N3CCNCC3)cc2)cc1F | 
15 | 46 nM | 5600 nM | COc1cccc(-c2ccncc2-c2cc(F)c(O)c(F)c2)c1 | 
16 | 20 nM | 2100 nM | CNC(=O)c1ccc(-c2ccncc2-c2cc(F)c(O)c(F)c2)cc1 | 
17 | 18 nM | 2300 nM | Oc1c(F)cc(-c2cnccc2-c2cccc(N3CCOCC3)c2)cc1F | 
18 | 53 nM | 3200 nM | Nc1n[nH]c(-c2ccc(O)cc2)c1-c1ccccc1 | 
19 | 13 nM | 690 nM | CNc1ncc(-c2cc(F)c(O)c(F)c2)c(-c2ccc(C)cc2)n1 | 
20 | 6 nM | 440 nM | CN1CCN(c2ccc(-c3cc(N)ncc3-c3cc(F)c(O)c(F)c3)cc2)CC1 | 
21 | 4 nM | 490 nM | NCCOc1cccc(-c2ccncc2-c2cc(F)c(O)c(F)c2)c1 | 
22 | 14 nM | 580 nM | CNc1cc(-c2ccc(N3CCN(C)CC3)cc2)c(-c2cc(F)c(O)c(F)c2)cn1 | 
23 | 94 nM | 10400 nM | Oc1c(F)cc(-c2cnccc2-c2ccc(F)cc2)cc1F | 
24 | 22 nM | 2500 nM | CC(C)CNc1cc(-c2ccc(N3CCN(C)CC3)cc2)c(-c2cc(F)c(O)c(F)c2)cn1 | 
25 | 23 nM | 1500 nM | Cc1ccc(-c2nc(NC(C)C)ncc2-c2cc(F)c(O)c(F)c2)cc1 | 
26 | 32 nM | 4100 nM | Cc1cccc(-c2ccncc2-c2cc(F)c(O)c(F)c2)c1 | 
27 | 20 nM | 610 nM | CC(C)Nc1ncc(-c2cc(F)c(O)c(F)c2)c(-c2ccc(N3CCN(C)CC3)cc2)n1 | 
28 | 4 nM | 210 nM | Oc1c(F)cc(-c2cnccc2-c2ccc(N3CCOCC3)cc2)cc1F | Activity [8]: 0%; Activity [3]: inactive; Activity [9]: 0.05%; Activity [10]: 0%
29 | 6 nM | 690 nM | Cc1ccc(Nc2cc(-c3ccc(N4CCN(C)CC4)cc3)c(-c3cc(F)c(O)c(F)c3)cn2)cc1 | 
30 | 7 nM | 1600 nM | Cc1ccc(-c2ccncc2-c2cc(F)c(O)c(F)c2)cc1 | 

Row | Compound | IC50 [1] | EC50 [2] | also measured
31 | Oc1ccc(-c2[nH]ncc2-c2ccccc2)cc1 | 150 nM | > 20000 nM | 
32 | Oc1ccc(-c2cn[nH]c2-c2ccccc2)cc1 | 2500 nM | > 20000 nM | 
33 | CC(C)c1ccncc1-c1cc(F)c(O)c(F)c1 | 780 nM | > 20000 nM | 
34 | Oc1c(F)cc(-c2cnccc2C2CCNCC2)cc1F | 2100 nM | > 20000 nM | 
35 | Oc1c(Cl)cc(-c2cnccc2-c2ccc(F)cc2)cc1Cl | 4800 nM | > 20000 nM | 
